The text below walks through data of ChEMBL document CHEMBL4402611, “Phenyl(thio)phosphon(amid)ate Benzenesulfonamides as Potent and Selective Inhibitors of Human Carbonic Anhydrases II and VII Counteract Allodynia in a Mouse Model of Oxaliplatin-Induced Neuropathy” (J Med Chem, 2020).

Activity calls are given as the source filed them.

The target in one data set is Carbonic anhydrase 2 (Homo sapiens, UniProt P00918). Kind of data set: Inhibition of human recombinant carbonic anhydrase 2 preincubated with enzyme for 1 hr prior to testing by phenol red-based stopped-flow CO2 hydration assay.
The target of data set [1] is Carbonic anhydrase 5B, mitochondrial (Homo sapiens, UniProt Q9Y2D0). Kind of data set: Inhibition of human recombinant carbonic anhydrase 5B preincubated with enzyme for 1 hr prior to testing by phenol red-based stopped-flow CO2 hydration assay.
Carbonic anhydrase 5B, mitochondrial, sequence (Q9Y2D0 whole entry): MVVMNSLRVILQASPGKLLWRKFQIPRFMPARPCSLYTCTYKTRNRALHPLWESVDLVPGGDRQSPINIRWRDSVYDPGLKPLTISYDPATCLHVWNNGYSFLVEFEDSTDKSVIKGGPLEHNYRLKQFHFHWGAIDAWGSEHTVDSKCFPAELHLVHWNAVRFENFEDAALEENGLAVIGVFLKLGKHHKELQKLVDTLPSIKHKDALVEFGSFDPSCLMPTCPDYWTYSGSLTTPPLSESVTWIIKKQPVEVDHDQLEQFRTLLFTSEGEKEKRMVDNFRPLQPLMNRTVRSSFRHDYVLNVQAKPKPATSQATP
A further data set has as its target Carbonic anhydrase 7 (Homo sapiens, UniProt P43166). In words: Inhibition of human recombinant carbonic anhydrase 7 preincubated with enzyme for 1 hr prior to testing by phenol red-based stopped-flow CO2 hydration assay.
Data set [2] can be described thus: Stability of compound in PBS buffer measured up to 120 mins by LC-MS/MS analysis. The class given is physicochemical. As to conditions: 2 h. In short, it runs like this: (§1)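 Analyte (1 μM final) incubated at 37 °C in PBS, 10 mM HCl (pH 2) or human plasma. Sampling at 0, 30, 60 and 120 min, each in triplicate. Samples were quenched with acetonitrile containing verapamil internal standard, centrifuged and diluted. Read-out was LC–MS/MS with positive ESI and MRM on a PFP column.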

Another data set addresses Carbonic anhydrase 1 (Homo sapiens, UniProt P00915). In words: Inhibition of human recombinant carbonic anhydrase 1 preincubated with enzyme for 1 hr prior to testing by phenol red-based stopped-flow CO2 hydration assay.
Data set [3] is described as follows: Stability of compound in human plasma measured up to 120 mins by LC-MS/MS analysis. As to conditions: 2 h. The class given is ADME, cell-free. In short, it runs like this: as §1
Another data set deals with Carbonic anhydrase 9 (Homo sapiens, UniProt Q16790). Kind of data set: Inhibition of human recombinant carbonic anhydrase 9 preincubated with enzyme for 1 hr prior to testing by phenol red-based stopped-flow CO2 hydration assay. The class given is single protein.
Data set [4] addresses Carbonic anhydrase 5A, mitochondrial (Homo sapiens, UniProt P35218). In words: Inhibition of human recombinant carbonic anhydrase 5A preincubated with enzyme for 1 hr prior to testing by phenol red-based stopped-flow CO2 hydration assay.
Another data set has as its target Carbonic anhydrase 4 (Homo sapiens, UniProt P22748). In words: Inhibition of human recombinant carbonic anhydrase 4 preincubated with enzyme for 1 hr prior to testing by phenol red-based stopped-flow CO2 hydration assay.
A short description of data set [5]: Stability of compound in aqueous HCl solution assessed as half life at pH 2 measured up to 120 mins by LC-MS/MS analysis. The class given is physicochemical. Conditions: buffer, pH 2, 2 h. In short, it runs like this:
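Analyte (1 μM final) incubated at 37 °C in 10 mM aqueous HCl (pH 2), sampled in triplicate at 0, 30, 60 and 120 min. Quenched with acetonitrile containing verapamil internal standard, then quantified by LC–MS/MS with positive-ion MRM. Half-life taken from the degradation profile.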

The target of a further data set is Carbonic anhydrase 12 (Homo sapiens, UniProt O43570). Kind of data set: Inhibition of human recombinant carbonic anhydrase 12 preincubated with enzyme for 1 hr prior to testing by phenol red-based stopped-flow CO2 hydration assay.
Carbonic anhydrase 12, sequence (O43570 whole entry): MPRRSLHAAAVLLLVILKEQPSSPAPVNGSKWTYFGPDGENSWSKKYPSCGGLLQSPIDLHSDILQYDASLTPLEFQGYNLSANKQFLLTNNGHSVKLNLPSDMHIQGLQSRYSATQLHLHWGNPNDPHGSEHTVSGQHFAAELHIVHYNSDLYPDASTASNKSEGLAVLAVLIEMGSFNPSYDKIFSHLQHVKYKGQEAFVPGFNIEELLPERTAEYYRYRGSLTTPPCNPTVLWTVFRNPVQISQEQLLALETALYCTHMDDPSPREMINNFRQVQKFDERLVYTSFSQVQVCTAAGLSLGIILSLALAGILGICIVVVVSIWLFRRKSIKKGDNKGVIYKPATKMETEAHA
In data set [6] the test system is Mus musculus. Kind of data set: Antinociceptive activity in CD-1 albino mouse model of oxaliplatin-induced neuropathic pain assessed as decrease in pain-related behaviour measured as licking latency at 100 mg/kg, po treated on day 15 post oxaliplatin treatment and measured after 30 to 45 mins post dose by cold plate test. The class given is functional, organism-based. In short, it runs like this:
(§2)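 Male CD-1 mice (22–25 g) given oxaliplatin 2.4 mg kg–1 i.p. in 5% glucose on days 1–2, 5–9 and 12–14 (10 injections). On day 15, compounds were suspended in 1% CMC and given once orally. Cold plate held at 4 °C; latency to first hind-paw licking recorded, 30 s cutoff. Readings taken before dosing and at 15, 30, 45 and 60 min after. 12 mice per group over two sets, observers blinded.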

A short description of data set [7]: Stability of compound in aqueous HCl solution at pH 2 measured up to 120 mins by LC-MS/MS analysis. The class given is physicochemical. As to conditions: buffer, pH 2, 2 h. In short, it runs like this:
as §1

Data set [8] relates to Mus musculus. In words: Antinociceptive activity in orally dosed CD-1 albino mouse model of oxaliplatin-induced neuropathic pain assessed as decrease in pain-related behaviour measured as licking latency treated on day 15 post oxaliplatin treatment and measured after 15 to 60 mins post dose by cold plate test. It is filed as functional, organism-based. In a few lines: as §2

The subject of data set [9] is Mus musculus. Kind of data set: Antinociceptive activity in CD-1 albino mouse model of oxaliplatin-induced neuropathic pain assessed as decrease in pain-related behaviour measured as licking latency at 100 mg/kg, po treated on day 15 post oxaliplatin treatment and measured after 30 mins post dose by cold plate test. It is filed as functional, organism-based. In short, it runs like this:
as §2

Data set [10] is described as follows: Solubility of compound in water. Conditions: buffer. It is filed as physicochemical.
For data set [11], the system named is Mus musculus. Kind of data set: Antinociceptive activity in CD-1 albino mouse model of oxaliplatin-induced neuropathic pain assessed as decrease in pain-related behaviour measured as licking latency at 100 mg/kg, po treated on day 15 post oxaliplatin treatment and measured after 15 mins post dose by cold plate test (reference value: 18.1 +/- 0.3 sec). The class given is functional.

Carbonic anhydrase 4, sequence (P22748 whole entry): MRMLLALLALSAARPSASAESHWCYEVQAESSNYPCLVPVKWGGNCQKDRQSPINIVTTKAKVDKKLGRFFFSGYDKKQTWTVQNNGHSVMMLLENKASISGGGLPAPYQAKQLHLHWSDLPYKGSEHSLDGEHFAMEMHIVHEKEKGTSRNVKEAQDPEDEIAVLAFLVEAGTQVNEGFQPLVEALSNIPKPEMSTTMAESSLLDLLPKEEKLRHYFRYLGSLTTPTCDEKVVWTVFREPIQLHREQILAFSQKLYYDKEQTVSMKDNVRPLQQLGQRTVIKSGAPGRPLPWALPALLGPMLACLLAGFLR
Carbonic anhydrase 7, sequence (P43166 whole entry): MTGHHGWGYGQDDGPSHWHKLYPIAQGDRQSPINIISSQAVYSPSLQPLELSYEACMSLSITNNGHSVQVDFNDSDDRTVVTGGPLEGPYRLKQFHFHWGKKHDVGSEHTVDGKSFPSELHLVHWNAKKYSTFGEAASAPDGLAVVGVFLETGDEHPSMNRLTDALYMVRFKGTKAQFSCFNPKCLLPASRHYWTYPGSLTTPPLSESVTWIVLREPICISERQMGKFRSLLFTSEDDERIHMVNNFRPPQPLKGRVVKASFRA
Carbonic anhydrase 1, sequence (P00915 whole entry): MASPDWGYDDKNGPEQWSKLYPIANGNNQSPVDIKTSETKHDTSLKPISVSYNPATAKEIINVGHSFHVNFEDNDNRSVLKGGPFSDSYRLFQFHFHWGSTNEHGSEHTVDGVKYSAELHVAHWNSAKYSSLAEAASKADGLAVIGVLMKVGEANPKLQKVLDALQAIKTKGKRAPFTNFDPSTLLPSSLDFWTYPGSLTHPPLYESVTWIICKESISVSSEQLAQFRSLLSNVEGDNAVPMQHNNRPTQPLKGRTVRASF
Carbonic anhydrase 5A, mitochondrial, sequence (P35218 whole entry): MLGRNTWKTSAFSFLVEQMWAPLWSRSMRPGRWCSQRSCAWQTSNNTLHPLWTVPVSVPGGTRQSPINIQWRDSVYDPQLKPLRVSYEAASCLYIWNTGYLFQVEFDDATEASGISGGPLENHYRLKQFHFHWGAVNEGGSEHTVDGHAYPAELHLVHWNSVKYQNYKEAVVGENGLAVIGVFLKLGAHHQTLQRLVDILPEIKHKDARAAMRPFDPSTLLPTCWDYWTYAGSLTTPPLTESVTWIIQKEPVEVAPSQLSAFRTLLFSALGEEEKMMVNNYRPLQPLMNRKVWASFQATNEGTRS

On to `NS(=O)(=O)c1ccc(OP(=O)(c2ccccc2)N2CCCC2)cc1` (racemic), for which the Ki on Carbonic anhydrase 2 came out at 1.7 nM; in [1], 25.6 nM; at Carbonic anhydrase 7, 9.3 nM; on Carbonic anhydrase 1, 242 nM; on Carbonic anhydrase 9 it was 28.9 nM; in data set [4] it was 78.3 nM. Besides, the values for the Ki on Carbonic anhydrase 4 and on Carbonic anhydrase 12 were 308 nM and 58.1 nM, respectively. Besides, the Stability result is “Stable” in [2], “Stable” in [3] and “Unstable” in data set [5].
As for `C#CCOP(=O)(Oc1ccc(S(N)(=O)=O)cc1)c1ccccc1` (racemic), in the data set on Mus musculus [6], the outcome was Active. For the same compound, the Ki on Carbonic anhydrase 2 amounted to 3.6 nM; in data set [1], 38.4 nM; on Carbonic anhydrase 7, 12.2 nM; on Carbonic anhydrase 1, 415 nM; in [4], 82.1 nM; at Carbonic anhydrase 4, 1320 nM. Also, the Ki on Carbonic anhydrase 12 turned out to be 26.7 nM. Moreover, the Stability result in data set [2], in data set [7] and in data set [3] was “Stable” in each case. The Activity result in the data set on Mus musculus [8] was “Dose-dependent effect”.
`NS(=O)(=O)c1ccc(OP(=O)(Oc2ccc(S(N)(=O)=O)cc2)c2ccccc2)cc1`: the Ki amounted to 3.2 nM on Carbonic anhydrase 2; 15 nM in data set [1]; 7.7 nM at Carbonic anhydrase 7; 671 nM at Carbonic anhydrase 1; 19.7 nM at Carbonic anhydrase 9; 284 nM in data set [4]. Moreover, the inhibitory constant (Ki) at Carbonic anhydrase 4 turned out to be 360 nM; at Carbonic anhydrase 12, 16.9 nM. The Stability entry in data set [2], in data set [7] and in [3] was “Stable” in each case. Further, in the data set with Mus musculus [9], the result was Active. For the same compound, the solubility result in [10] is recorded as “Insoluble”.
For `CC(=O)Nc1nnc(S(N)(=O)=O)s1` [ACETAZOLAMIDE], in the data set on Mus musculus [11], the Time is on record as 15.8 s.

Broadly, the Ki is the equilibrium dissociation constant of an inhibitor or competing ligand from its target.
